Screening data deposited in PubChem by The Scripps Research Institute Molecular Screening Center.
Hits are enriched below; roughly 1.8% of the tested compounds scored in any of these assays.
DDE Tn6 FP inh – inhibitors of Tn6 peptide binding to fibrin DD(E), primary screen, biochemical, fluorescence polarization, human fibrin, Tn6 probe. inhibition, % at 8.3 µM. Fibrin DD(E) TRITC-Tn6 fluorescence polarization displacement. AID 720509, 2013. Fibrinogen beta chain (Homo sapiens), P02675. actives 0.21% (n = 370,000);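 active = inhibition above a per-campaign cutoff: mean of compounds within control limits plus 3 SD, cut at about 15% in these data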
mABHD4 FP – ABHD4 inhibitors, primary screen, biochemical, fluorescence polarization, mouse. (Lyso)-N-acylphosphatidylethanolamine lipase (Mus musculus), Q8VD66. inhibition, % at 8.92 µM. purified mABHD4, FP-Rh probe fluorescence polarization. actives 0.54% (n = 370,000);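 active = inhibition exceeding the mean over every tested compound plus 3 SD, cut at about 30% in these data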
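Assay system: mouse ABHD4 enzyme, wild type / Also added: fluorescent activity-based probe FP-Rh / Doses: single nominal dose of 8.92 µM, 0.89% DMSO final / Timing: 45 min compound pre-incubation plus 60 min probe step, 25 °C / Signal: FP readout, ex 525 nm / em 598 nm / Control set: S159A mutant/DMSO as 100%, compound-well median as 0%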
Tn7 DDE FP – inhibitors of Tn7 peptide binding to fibrin DD(E), primary screen, biochemical, fluorescence polarization, human fibrin, Tn7 probe; actives 0.13% (n = 370,000); Fibrinogen beta chain (Homo sapiens), P02675; FP displacement of FITC-Tn7 peptide from fibrin DD(E); 0% = median of compound wells per plate; inhibition, % at 8.3 µM; AID 720508, 2013;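 active = inhibition above the mean of compounds falling within the control limits plus 3 SD of them, cut at about 14% in these data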
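Test system: human clot-derived fibrin DD(E) complex / Quantity: 2 µM final DD(E) protein / Incubation: 10 min plus 3 h, room temperature / Measured by: fluorescence polarization / Benchmarks: high control of 10 µM Aha-Tn7 peptide / Replicates: singlicate testing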
SIAE inh – human SIAE inhibitors, primary screen, biochemical, fluorescence polarization, FP-Rh probe, 1536-well HTS. AID 1053197, 2014. inhibition, % at 9.66 µM. SIAE FP-Rh probe binding. actives 0.69% (n = 370,000). Sialate O-acetylesterase (Homo sapiens), Q9HAT2;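 active = inhibition above a cutoff: mean of compounds within the control limits plus 3 SD of those, cut at about 17% in these data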
Target sequence (Q9HAT2 whole entry, looked up): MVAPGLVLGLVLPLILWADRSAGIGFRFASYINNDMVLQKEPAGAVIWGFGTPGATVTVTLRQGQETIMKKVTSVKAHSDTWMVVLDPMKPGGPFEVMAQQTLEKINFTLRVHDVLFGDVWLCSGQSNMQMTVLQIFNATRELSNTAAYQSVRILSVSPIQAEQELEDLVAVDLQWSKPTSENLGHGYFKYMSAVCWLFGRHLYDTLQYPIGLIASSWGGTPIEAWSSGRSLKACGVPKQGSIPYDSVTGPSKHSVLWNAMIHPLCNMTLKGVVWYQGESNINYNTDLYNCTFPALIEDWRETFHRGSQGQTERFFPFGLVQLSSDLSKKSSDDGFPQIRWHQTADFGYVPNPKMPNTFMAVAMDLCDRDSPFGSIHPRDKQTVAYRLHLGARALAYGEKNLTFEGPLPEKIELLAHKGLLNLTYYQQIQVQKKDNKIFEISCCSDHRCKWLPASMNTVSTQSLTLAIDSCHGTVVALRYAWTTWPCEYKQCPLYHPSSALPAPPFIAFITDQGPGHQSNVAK
HTRA1 inh – HTRA1 serine protease inhibitors, primary screen, biochemical, fluorescence polarization, HTS; Q92743; recombinant HTRA1, FP-rhodamine activity-based probe; inhibition, % at 5.96 µM; actives 0.5% (n = 340,000); AID 504803, 2011; in the data active = inhibition above about 36%
TCR-CD3 inh – inhibitors of human TCR-CD3 interaction, primary screen, biochemical, fluorescence, TAMRA-labeled TCR probe. T-cell receptor (TCR). inhibition, % at 9.4 µM. actives 0.37% (n = 360,000); in the data active = inhibition above about 19%;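 note: recombinant mutant TCR 2C K166C tagged with TAMRA read by polarization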
HTRA1 conf – HTRA1 protease inhibitors, retest, confirmation, biochemical, fluorescence polarization; AID 540248, 2011; recombinant HTRA1, FP-rhodamine activity-based probe; shares compounds with HTRA1 inh; actives 66% (n = 1,600); inhibition, % at 5.96 µM;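 active = mean inhibition over three repeats above a set limit taken from the earlier primary screen, cut at about 37% in these data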;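 note: inhibitors block probe binding so polarization drops and inhibition rises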
Large screens that a line does not name were inactive (follow-up assays come after a bar, where shown); ! = not active in a repeat.

COc1ccc(Sc2ccccc2CN(C)C)cc1OC	none
COc1ccc2cc(-c3cccc4[nH]cc(C)c34)ccc2c1	none (no result: HTRA1 inh, TCR-CD3 inh)
Oc1cc(Nc2ccncc2)cc2cccnc12	HTRA1 inh 43 | HTRA1 conf 37
Cc1ccc([C@H]2C[C@@H](O)[C@H](n3cc(COC(=O)c4ccccc4)nn3)CN2C(=O)c2cccs2)cc1	none
CN1CCN(CC(=O)N2CCn3c4c(c5cc(C6CCCCC6)ccc53)CCCC42)CC1 (stereo not drawn)	HTRA1 inh 41 (no result: DDE Tn6 FP inh, mABHD4 FP, Tn7 DDE FP, SIAE inh, TCR-CD3 inh) | HTRA1 conf 54
Cc1oc2cc(O)ccc2c(=O)c1-c1ccccc1	none
O=c1cc2oc3cc(O)c(O)cc3c(-c3ccccc3O)c-2cc1O	HTRA1 inh 60 (no result: DDE Tn6 FP inh, mABHD4 FP, Tn7 DDE FP, SIAE inh, TCR-CD3 inh) | HTRA1 conf 127
Cc1ccc2[nH]c(=O)c(C3C(C#N)=C(N)Oc4c3ccc3cccnc43)cc2c1 (stereo not drawn)	SIAE inh 25, HTRA1 inh 73 | HTRA1 conf inactive
COc1ccccc1/C=C1\SC(=S)N(CCC(=O)NNC(=O)c2ccccc2O)C1=O	HTRA1 inh 39 (no result: DDE Tn6 FP inh, mABHD4 FP, Tn7 DDE FP, SIAE inh, TCR-CD3 inh) | HTRA1 conf 68
O=C(c1ccco1)N1CCN(CCCCN2C(=O)c3ccccc3C2=O)CC1	none
Cn1[nH]cc(C=NC(N)=O)c1=O	HTRA1 inh 47 | HTRA1 conf inactive
CCCCn1c(/C=N/Nc2nc3ccccc3[nH]2)nc2ccccc21	HTRA1 inh 41 | HTRA1 conf 59
COc1ccc(NC(=O)c2cc3ccccc3cc2O)cc1	HTRA1 inh 39 | HTRA1 conf inactive
O=C(NNC(=O)c1ccccc1O)c1ccc(NS(=O)(=O)c2ccc(F)cc2)cc1	none
COC(=O)c1cc2c(c3c4cc(OC)ccc4n(S(=O)(=O)c4cccc(C)c4)c13)C(=O)N(Cc1ccc(N(C)C)cc1)C2	none (no result: HTRA1 inh)
Cc1ccc(CNc2ccc3c(c2)OCO3)cc1	HTRA1 inh 48.7 (no result: DDE Tn6 FP inh, mABHD4 FP, Tn7 DDE FP, SIAE inh, TCR-CD3 inh)
O=C1c2ccccc2-c2onc3ccc(NCc4ccco4)c1c23	HTRA1 inh 117 (no result: DDE Tn6 FP inh, mABHD4 FP, Tn7 DDE FP, SIAE inh, TCR-CD3 inh) | HTRA1 conf 108
O=C(Cc1ccccc1)NNC(=O)Cc1ccccc1	none
O=C(Oc1c(CN2CCOCC2)cc(Cl)c2cccnc12)c1ccccc1F	HTRA1 inh 40.9 | HTRA1 conf inactive
c1ccc(N2CCN(c3nc(-c4ccccn4)nc4ccccc34)CC2)cc1	HTRA1 inh 40 | HTRA1 conf inactive
CCCn1cnnc1CNC(=O)[C@H]1O[C@@H](n2ccc(N)nc2=O)[C@H](O)[C@@H]1O	none (no result: HTRA1 inh)
N#CC1=C(N)Oc2c(ccc3cccnc23)C1c1ccccc1 (stereo not drawn)	HTRA1 inh 41 | HTRA1 conf inactive
O=S(=O)(O)c1ccc(O)c2cc(Nc3ccccc3)ccc12	mABHD4 FP 78, SIAE inh 55, HTRA1 inh 67, TCR-CD3 inh 44 | HTRA1 conf 44
Nc1ccc2c(c1)C(=O)C(=O)c1ccccc1-2	HTRA1 inh 42 | HTRA1 conf inactive
CN1CCN(Cc2cc(COCc3ccccc3)c3cccnc3c2O)CC1	HTRA1 inh 50.4 | HTRA1 conf 86.8
CCOC(=O)N1CCC(=NNC(=O)c2cc3ccccc3cc2O)CC1	HTRA1 inh 43 | HTRA1 conf inactive
CCOc1cc(CNc2ccc(S(N)(=O)=O)cc2)cc(Cl)c1OC	none
Cc1ccc2c(c1)c1c3n2CCN(C(=O)C2CC2)C3CCC1 (stereo not drawn)	none
CC(Sc1nnnn1-c1ccc(O)cc1)C(=O)NC1CCCCC1C (stereo not drawn)	none
COc1cc(C)c2sc3ccccc3c(=O)c2c1NCCN(C)C	HTRA1 inh 36 | HTRA1 conf 44
Cn1c(N/N=C/c2c[nH]c3ccccc23)nc2ccccc21	HTRA1 inh 46 | HTRA1 conf inactive
Cc1ccc2c(c1)c(=O)c1c3n2CCN(C(=O)CCl)C3CC1 (stereo not drawn)	HTRA1 inh 48 | HTRA1 conf inactive
O=C(N/N=C/c1ccc([N+](=O)[O-])s1)c1cccc(Br)c1	HTRA1 inh 45 | HTRA1 conf 46
Cc1ccc(NC(=O)CCNS(=O)(=O)c2ccc3[nH]c(=O)oc3c2)cc1N(C)C	none
O=C1Nc2ccc(Br)cc2C12NNc1ccccc1O2 (stereo not drawn)	HTRA1 inh 49 | HTRA1 conf 62
C[C@H]1COc2c3ccccc3nn21	none (no result: HTRA1 inh, TCR-CD3 inh)
COc1cc(CNc2ncnc3c2ncn3[C@H]2CN(Cc3ccc4c(c3)OCO4)C[C@@H](CO)O2)cc(OC)c1OC	none (no result: HTRA1 inh)
COc1ccc(CC(=O)NCc2n[nH]c(=S)n2-c2ccc(F)cc2)cc1	none
CCc1cccc(CC)c1NC(=S)NCCc1ccc(O)c(O)c1	HTRA1 inh 67 | HTRA1 conf 78
COc1ccc(C(=O)N/N=C/c2ccc(OC)c(COc3ccccc3)c2)cc1	none
C#CCN1CC(N(C)CCCO)CS1(=O)=O (stereo not drawn)	none (no result: HTRA1 inh, TCR-CD3 inh)
CN(C)N1C(N)=C(C#N)C(c2cccc(Cl)c2)C2=C1CCCC2=O (stereo not drawn)	none
Cc1cccc(C2C3=C(Nc4[nH]n(-c5ccccc5)c(=O)c42)c2ccccc2C3=O)c1 (stereo not drawn)	mABHD4 FP 43.3, SIAE inh 20.3
CC(C)c1ccc2c(c1)C1(NN=C(c3ccccc3)S1)C(=O)N2 (stereo not drawn)	HTRA1 inh 46 | HTRA1 conf 66
Cc1ccccc1-c1cc(=O)c2c(O)cccc2o1	none
CC(C)[C@H](NC(=O)c1cccc(S(=O)(=O)N2CCOCC2)c1)C(=O)OCC(=O)Nc1cccc(Br)c1	HTRA1 inh 37 | HTRA1 conf 37
COc1ccc(S(=O)(=O)N2CCOC2CNC(=O)C(=O)NCc2ccc3c(c2)OCO3)cc1C (stereo not drawn)	none
O=C(NCCN1CCOCC1)C1CC(=O)N(c2ccc(Cl)cc2)C1 (stereo not drawn)	none
Oc1ccccc1/C=N/NC(=S)NC1CC2CC1C1C=CCC21 (stereo not drawn)	HTRA1 inh 37 | HTRA1 conf inactive
COCCN=c1scc(C)n1/N=C/C1CC2C=CC1C2 (stereo not drawn)	none
C(=Nc1cccc2c(N=Cc3ccco3)cccc12)c1ccco1	HTRA1 inh 39 (no result: DDE Tn6 FP inh, mABHD4 FP, Tn7 DDE FP, SIAE inh, TCR-CD3 inh) | HTRA1 conf inactive
COCCc1ccc(OC2(C)CCN(Cc3ccc(OC)c4ccccc34)C2)cc1 (stereo not drawn)	none (no result: HTRA1 inh)
